ChEMBL document CHEMBL4400556, “β-Lactones: A Novel Class of Ca2+-Independent Phospholipase A2 (Group VIA iPLA2) Inhibitors with the Ability To Inhibit β-Cell Apoptosis” (J Med Chem, 2019)
Active and inactive are the calls of the source. The calls are words filed in the database; no cut-off is given here.

How the values were obtained:
[1] = target: T1, 85/88 kDa calcium-independent phospholipase A2 (Homo sapiens) (UniProt O60733); experiment: Inhibition of human recombinant G6A iPLA2 at 0.091 mole fraction using arachidonyl-1-14C PAPC and PAPC incubated for 30 mins by HPLC-MS analysis based radioactivity-based group specific mixed micelle assay relative to control
T1 sequence (whole entry): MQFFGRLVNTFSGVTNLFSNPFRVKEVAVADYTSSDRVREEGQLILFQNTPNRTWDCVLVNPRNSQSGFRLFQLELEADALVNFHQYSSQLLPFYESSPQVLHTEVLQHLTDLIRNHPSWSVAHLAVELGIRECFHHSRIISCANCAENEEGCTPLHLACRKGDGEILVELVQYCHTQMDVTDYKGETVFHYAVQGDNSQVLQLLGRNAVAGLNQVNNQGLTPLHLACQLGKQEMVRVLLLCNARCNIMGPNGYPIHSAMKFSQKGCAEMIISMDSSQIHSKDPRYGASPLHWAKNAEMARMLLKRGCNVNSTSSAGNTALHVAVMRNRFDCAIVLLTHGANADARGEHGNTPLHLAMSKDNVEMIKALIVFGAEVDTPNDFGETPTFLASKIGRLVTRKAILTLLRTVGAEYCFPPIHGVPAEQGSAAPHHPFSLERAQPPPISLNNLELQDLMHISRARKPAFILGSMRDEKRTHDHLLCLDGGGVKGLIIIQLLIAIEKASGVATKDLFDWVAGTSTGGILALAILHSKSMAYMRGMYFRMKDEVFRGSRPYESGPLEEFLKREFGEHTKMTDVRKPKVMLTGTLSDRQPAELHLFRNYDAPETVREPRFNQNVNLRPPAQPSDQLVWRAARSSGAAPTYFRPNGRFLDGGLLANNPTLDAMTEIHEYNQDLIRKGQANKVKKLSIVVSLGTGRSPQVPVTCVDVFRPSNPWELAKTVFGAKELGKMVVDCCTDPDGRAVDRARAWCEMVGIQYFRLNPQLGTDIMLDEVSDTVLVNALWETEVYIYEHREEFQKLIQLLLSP
Summary of the method: (§1)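 Human recombinant GVIA iPLA2, radioactivity mixed-micelle assay. Substrate: 400 μM Triton X-100, 98.3 μM PAPC, 1.7 μM arachidonyl-1-14C PAPC. Buffer: 100 mM HEPES pH 7.5, 2 mM ATP, 4 mM DTT. Screened at 0.091 mole fraction from DMSO.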

[2] = target: T2, Cytosolic phospholipase A2 (Homo sapiens) (UniProt P47712); experiment: Inhibition of human recombinant G4A cPLA2 at 0.091 mole fraction using arachidonyl-1-14C PAPC , PAPC and PIP2 incubated for 30 mins by HPLC-MS analysis based radioactivity-based group specific mixed micelle assay
T2 sequence (whole entry): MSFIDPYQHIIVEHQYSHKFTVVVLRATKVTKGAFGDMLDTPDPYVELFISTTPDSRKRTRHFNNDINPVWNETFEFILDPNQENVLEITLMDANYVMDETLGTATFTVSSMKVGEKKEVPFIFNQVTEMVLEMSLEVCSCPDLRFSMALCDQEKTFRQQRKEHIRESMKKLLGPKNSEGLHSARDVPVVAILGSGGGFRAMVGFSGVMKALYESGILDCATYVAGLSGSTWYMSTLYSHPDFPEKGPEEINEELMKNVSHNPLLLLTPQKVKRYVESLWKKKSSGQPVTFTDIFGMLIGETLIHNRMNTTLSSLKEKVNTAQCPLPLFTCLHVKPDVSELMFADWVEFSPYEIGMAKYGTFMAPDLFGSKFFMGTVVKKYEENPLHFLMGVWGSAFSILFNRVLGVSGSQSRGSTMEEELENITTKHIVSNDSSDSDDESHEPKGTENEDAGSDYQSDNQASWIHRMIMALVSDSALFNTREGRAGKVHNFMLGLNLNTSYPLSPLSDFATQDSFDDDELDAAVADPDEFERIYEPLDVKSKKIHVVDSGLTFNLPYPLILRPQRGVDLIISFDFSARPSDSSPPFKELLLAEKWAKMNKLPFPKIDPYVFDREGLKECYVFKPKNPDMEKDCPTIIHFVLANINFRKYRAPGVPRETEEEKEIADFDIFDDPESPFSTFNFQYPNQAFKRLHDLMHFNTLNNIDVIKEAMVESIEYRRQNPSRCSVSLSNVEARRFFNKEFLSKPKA
Summary of the method: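 Human recombinant GIVA cPLA2, radioactivity mixed-micelle assay. Substrate: 400 μM Triton X-100, 95.3 μM PAPC, 1.7 μM arachidonyl-1-14C PAPC, 3 μM PIP2. Buffer: 100 mM HEPES pH 7.5, 90 μM CaCl2, 2 mM DTT, 0.1 mg/ml BSA. Screened at 0.091 mole fraction from DMSO stock. XI(50) fitted from % inhibition vs log mole fraction.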

Homo sapiens [3] = species: Homo sapiens; experiment: Inhibition of human recombinant G5 sPLA2 at 0.091 mole fraction using arachidonyl-1-14C PAPC and PAPC by HPLC-MS analysis based radioactivity-based group specific mixed micelle assay relative to control
Summary of the method: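 Human recombinant GV sPLA2, radioactivity mixed-micelle assay. Substrate: 400 μM Triton X-100, 98.3 μM PAPC, 1.7 μM arachidonyl-1-14C PAPC. Buffer: 50 mM Tris-HCl pH 8.0, 5 mM CaCl2. Compound added from DMSO at 0.091 mole fraction; percent inhibition measured.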

[4] = target: T1, 85/88 kDa calcium-independent phospholipase A2 (Homo sapiens); experiment: (§2) Inhibition of human recombinant G6A iPLA2 using arachidonyl-1-14C PAPC and PAPC incubated for 30 mins by HPLC-MS analysis based radioactivity-based group specific mixed micelle assay; summary of the method: as §1
[5] = target: T3, 85/88 kDa calcium-independent phospholipase A2 (Homo sapiens, UniProt O60733); experiment: as §2; summary of the method: as §1
T3 sequence (O60733 whole entry): T1 sequence (whole entry)

INS1 [6] = experiment: Inhibition of IL-1beta/IFNgamma-induced apoptosis in rat INS-1 cells at 0.1 to 10 uM after 16 hrs by DAPI-based TUNEL assay
INS1 [7] = experiment: Inhibition of IL-1beta/IFNgamma-induced apoptosis in rat INS-1 cells at 0.1 uM after 16 hrs by DAPI-based TUNEL assay; format: functional, cell-based
Summary of the method: (§3)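 INS-1 cells exposed 16 h to IL-1β (100 U/mL) plus IFNγ (300 U/mL), with or without compound (0.10–10 μM) or DMSO vehicle (1 μL/mL). Apoptosis read by TUNEL (green) over total DAPI-stained nuclei, 6 fields per slide. The 6-field mean per slide is one replicate (n=3–12). Results given as mean ± SEM percent apoptotic cells.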

INS1 [8] = experiment: Inhibition of IL-1beta/IFNgamma-induced apoptosis in rat INS-1 cells at 1 uM after 16 hrs by DAPI-based TUNEL assay; format: functional; conditions: INS1, 16 h; summary of the method: as §3
INS1 [9] = experiment: Cytotoxicity against rat INS-1 cells assessed as cell death at 10 uM after 16 hrs by TUNNEL assay (reference value: 7.06 +/- 0.36%); format: cell-based; conditions: ins1, 16 h
INS1 [10] = experiment: Inhibition of IL-1beta/IFNgamma-induced apoptosis in rat INS-1 cells at 10 uM after 16 hrs by DAPI-based TUNEL assay; format: functional; conditions: INS1, 16 h; summary of the method: as §3
Homo sapiens [11] = species: Homo sapiens; experiment: Selectivity index, ratio of IC50 for inhibition of human recombinant G4A cPLA2 to IC50 for inhibition of human recombinant G6A iPLA2

Compound | inhibition [1] | inhibition [2] | inhibition (Homo sapiens [3]) | XI50 (mole fraction) [4] | further results
CCC[C@@H]1OC(=O)[C@@H]1CCCCc1ccccc1 (racemic) | 99% | 94% | 34% | 0.007 | IC50 [5]: 3500 nM
CCCCCCC1OC(=O)C1CCCc1ccc(-c2ccccc2)cc1 (centres undefined) | 78% | 58% | 40% |  | 
CCCCCCC1OC(=O)C1CCCc1ccc2ccccc2c1 (centres undefined) | 59% | 54% | 40% |  | 
O=C(CCCCc1ccc2ccccc2c1)C(F)(F)F |  |  | 37% |  | 
CCC1OC(=O)C1CCCc1ccc2ccccc2c1 (centres undefined) | 93% | 85% | 29% |  | 
O=C(CCCCc1ccccc1)C(F)(F)C(F)(F)F |  |  | 28% |  | 
CC(C)C1OC(=O)C1CCCc1ccccc1 (centres undefined) | 93% | 85% | 29% |  | 
CCC[C@@H]1OC(=O)[C@@H]1CCCCc1ccc2ccccc2c1 (racemic) | 95% | 72% | < 25% | 0.0021 | 
CCC[C@H]1OC(=O)[C@@H]1CCCCc1ccc2ccccc2c1 (racemic) | 99% | 59% | 29% | 9e-05 | 
COc1ccc(CCSCC(=O)c2noc(C(C)(C)C)n2)cc1 |  |  | 38% | 0.0057 | 
CCCCCCC1OC(=O)C1CCCc1ccccc1 (centres undefined) | 89% | 91% | 47% |  | 
CC1OC(=O)C1CCCc1ccc2ccccc2c1 (centres undefined) | 89% | 85% | 26% |  | 
CCCC1OC(=O)C1CCCCc1ccc2ccccc2c1 (centres undefined) | 97% | 71% |  |  | 
COc1ccc(CCCCC(=O)C(F)(F)C(F)(F)F)cc1 |  |  | 33% |  | 

Now from value to compound, other results behind:

inhibition [1] | inhibition [2] | inhibition (Homo sapiens [3]) | XI50 (mole fraction) [4] | Compound | further results
96% | 81% |  |  | CCCC1OC(=O)C1CCCc1ccccc1 (centres undefined) | 
96% | 76% |  |  | CCCC1OC(=O)C1CCCc1ccc(OC)cc1 (centres undefined) | 
100% | 88% | 25% | 2.1e-06 | CCC[C@H]1OC(=O)[C@@H]1CCCCc1ccccc1 (racemic) | inhibition (INS1 [6]): Dose-dependent effect; inhibition (INS1 [7]): inactive; inhibition at 1 µM (INS1 [8]): 28%; Activity (INS1 [9]): 9.51%; inhibition at 10 µM (INS1 [10]): 41%; IC50 [5]: 1 nM; Ratio IC50 (Homo sapiens [11]): 22000
99% | 85% | 26% | 0.00019 | CCC[C@H]1OC(=O)[C@@H]1CCCc1ccc(OC)cc1 (racemic) | 
99% | 90% | 25% | 0.00019 | CCC[C@H]1OC(=O)[C@@H]1CCCc1ccccc1 (racemic) | 
98% | 73% | 30% | 0.0003 | CCC[C@H]1OC(=O)[C@@H]1CCCc1ccc2ccccc2c1 (racemic) | 
92% | 97% | < 25% |  | CCC[C@@H]1OC(=O)[C@@H]1CCCc1ccccc1 (racemic) | 
85% | 95% | 29% | 0.038 | CCC[C@@H]1OC(=O)[C@@H]1CCCc1ccc(OC)cc1 (racemic) | 
81% | 89% | 27% |  | CCC[C@@H]1OC(=O)[C@@H]1CCCc1ccc2ccccc2c1 (racemic) | 
100% | 84% |  |  | CCCC1OC(=O)C1CCCCc1ccccc1 (centres undefined) | 
98% | 77% |  |  | CCCC1OC(=O)C1CCCc1ccc2ccccc2c1 (centres undefined) | 
